{
  "source": "paper PMC10739612",
  "about": "(ACS Chemical Neuroscience, 2023)",
  "key": {"[1]": {"test_system": "i3Neurons stably expressing LC3-RFP-GFP", "assay": "LC3-RFP-GFP dual reporter live imaging in i3Neurons", "type": "cell-based, human", "how_it_was_run": "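iPSC-derived i3Neurons stably expressing LC3-RFP-GFP, DIV 10; 0.1% DMSO or test compound 15 μM for 72 h, or BafA1 100 nM for 24 h. Live Fast Airyscan at 37 °C; single mid-cell scan, 488/560 nm. GFP+RFP+ vesicles scored as autophagosomes, RFP-only as autolysosomes. Autolysosome size and intensity from red-channel particle analysis. Three experiments, 60–70 cells per treatment; mean ± SEM.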"}, "[2]": {"test_system": "HeLa cells expressing eGFP-LC3", "assay": "eGFP-LC3 puncta formation assay", "type": "cell-based", "how_it_was_run": "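HeLa stably expressing eGFP-LC3, 3000 cells/well (384-well), 24 h at 37 °C, then 4 h compound exposure. PFA fixation (12 min RT), Hoechst 2 μg/mL; imaged at 10× (DAPI/FITC). Screen hits: Z' >0.4, CV <20%, z-score >2.199 in two replicates. EC50 from 12-point doses (300–0.146 or 1000–0.488 μM by series), excluding concentrations with <40% viability; three experiments in duplicate, mean ± SEM.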"}, "[3]": {"molecular_target": "T1, Lamin A/C (Homo sapiens, UniProt P02545)", "T1 sequence (P02545 1-566 limits assumed)": "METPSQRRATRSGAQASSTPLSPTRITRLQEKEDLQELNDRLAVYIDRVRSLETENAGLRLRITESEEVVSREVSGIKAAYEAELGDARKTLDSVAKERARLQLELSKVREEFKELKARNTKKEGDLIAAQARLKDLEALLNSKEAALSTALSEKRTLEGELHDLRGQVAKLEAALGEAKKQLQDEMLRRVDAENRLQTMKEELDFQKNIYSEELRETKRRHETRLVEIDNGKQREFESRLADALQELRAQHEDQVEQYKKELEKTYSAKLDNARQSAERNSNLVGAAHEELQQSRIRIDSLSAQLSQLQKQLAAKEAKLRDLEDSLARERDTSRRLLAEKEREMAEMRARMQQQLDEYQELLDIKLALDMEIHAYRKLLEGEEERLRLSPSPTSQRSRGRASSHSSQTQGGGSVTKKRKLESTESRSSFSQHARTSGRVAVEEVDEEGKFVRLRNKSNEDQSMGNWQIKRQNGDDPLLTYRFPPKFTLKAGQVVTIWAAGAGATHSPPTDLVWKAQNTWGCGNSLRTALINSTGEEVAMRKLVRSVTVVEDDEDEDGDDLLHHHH", "assay": "Pulldown validation and competition, immunoblot for Lamin A/C", "type": "binding", "settings": "Biotin-RH1115 50 μM, HeLa lysate", "how_it_was_run": "(§1)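 HeLa grown 3 days to confluency; lysate cleared 18,000g, 30 min, 4 °C; protein by BCA. Streptavidin magnetic beads preloaded 2 h at 4 °C with biotinylated probe (50 μM) or biotin acid (50 μM). 500 μg lysate added (200 μL), 16 h; beads washed with PBS, eluted in 1× SDS loading buffer, immunoblotted. Competition: free test compound 100 μM added with lysate, 16 h, 4 °C.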"}, "[4]": {"molecular_target": "T2, LAMP1 (Homo sapiens, UniProt P11279)", "T2 sequence (P11279 29-417)": "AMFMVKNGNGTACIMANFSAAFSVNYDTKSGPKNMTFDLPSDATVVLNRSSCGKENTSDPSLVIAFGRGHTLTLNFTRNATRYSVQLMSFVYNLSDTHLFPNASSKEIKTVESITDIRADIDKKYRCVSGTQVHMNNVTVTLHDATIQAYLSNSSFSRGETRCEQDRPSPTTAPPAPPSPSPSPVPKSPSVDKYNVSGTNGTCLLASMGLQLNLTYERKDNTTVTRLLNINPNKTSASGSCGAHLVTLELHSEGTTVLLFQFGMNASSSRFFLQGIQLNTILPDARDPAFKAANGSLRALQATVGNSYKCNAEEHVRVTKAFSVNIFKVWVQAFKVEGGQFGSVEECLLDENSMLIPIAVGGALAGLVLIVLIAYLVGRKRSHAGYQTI", "assay": "Pulldown validation and competition, immunoblot for LAMP1", "type": "binding", "settings": "Biotin-RH1115 50 μM, HeLa lysate", "how_it_was_run": "as §1"}, "[5]": {"test_system": "LC3-II levels in HeLa cells", "assay": "LC3 immunoblotting", "type": "cell-based", "settings": "4 h, 1a 20 μM, 2a 40 μM, further increase with BafA1 100 nM"}, "[6]": {"test_system": "phosphorylation of the mTOR substrate p70S6K in HeLa cells", "assay": "P70S6K and phospho-P70S6K immunoblotting", "type": "cell-based", "settings": "1a 20 μM, 2a 40 μM, compared to rapamycin 1 μM", "how_it_was_run": "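Same HeLa immunoblot workflow as for LC3, with test compound at 40 μM and 1% BSA for blocking. Probed for phospho-p70S6K and β-actin (anti-rabbit HRP secondary), then stripped and reprobed for total p70S6K; densitometry in ImageJ.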"}, "[7]": {"test_system": "i3Neurons", "assay": "Cell viability assay in i3Neurons", "type": "cell-based, human", "settings": "72 h from DIV 7; DS1040 20 μM, RH1096 40 μM, RH1103 40 μM, RH1115 15 μM", "how_it_was_run": "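Viability check: DIV 10 i3Neurons on coated coverslips exposed 72 h (0.1% DMSO vehicle), fixed, immunostained for Tau and LAMP1. 5–6 random high-magnification fields per sample; neurons per unit area counted. Tau staining used to confirm normal morphology and neurite integrity. Mean ± SEM, three independent experiments.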"}, "[8]": {"test_system": "HeLa cells", "assay": "Cell viability assay by nuclear count", "type": "cell-based", "settings": "4 h, relative to DMSO"}, "[9]": {"test_system": "LAMP1", "assay": "LAMP1 expression immunoblotting in HeLa cells", "type": "cell-based", "settings": "50 μM, 24 h, vs control", "how_it_was_run": "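HeLa seeded at 300,000 cells/mL in 6-well plates; 0.1% DMSO or test compound 50 μM. Lysates cleared 12,000 rpm, 30 min, 4 °C; 10% SDS-PAGE, PVDF transfer; 5% blocker in TBS-T; primary antibody overnight 4 °C, HRP secondary 1 h RT; chemiluminescent detection; band quantification in ImageJ.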"}, "[10]": {"test_system": "i3Neurons", "assay": "Analysis of lysosomal", "type": "cell-based, human", "settings": "15 μM, 72 h, vs DMSO", "how_it_was_run": "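DIV 10 i3Neurons on poly-L-ornithine/laminin-coated glass coverslips; 72 h exposure, 0.1% DMSO vehicle; fixed, LAMP1-immunostained, imaged by high-resolution confocal. Soma outlined, thresholded, ImageJ particle analysis (minimum 0.002 μm²) giving vesicle mean size, intensity and count per neuron. Three independent experiments, 20–25 neurons per treatment; mean ± SEM.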"}},
  "note": "pEC50: −log10 of the molar value.",
  "data": [
    {"smiles": "CO/C1=C\\C(C)=C\\[C@@H](C)[C@@H](O)[C@@H](C)C/C(C)=C/C=C/[C@H](OC)[C@@H]([C@@H](C)[C@@H](O)[C@H](C)[C@@]2(O)C[C@@H](O)[C@H](C)[C@@H](C(C)C)O2)OC1=O", "note": "[BafA1, bafilomycin A1, reference compound]", "values": [
      {"measurement": "percentage of autolysosomes", "setting": "[1]; BafA1 100 nM 24 h, compared with RH1115 or DMSO", "result": "far less"},
      {"measurement": "number of autophagosomes per neuronal cell body", "setting": "[1]; RH1115 15 μM 72 h, BafA1 100 nM 24 h", "result": "massively increased"}
    ]},
    {"smiles": "O=C(CCCCC1SCC2NC(=O)NC21)NCCOCCOCCOCCn1nncc1CCCC(=O)OCC1CN(Cc2ccccc2)CC12CCN(CC1CCCCC1)CC2", "note": "(stereo not shown) [Biotin-RH1115, (2-Benzyl-8-(cyclohexylmethyl)-2,8-diazaspiro[4.5]decan-4-yl)methyl 4-(1-(13-Oxo-17-(2-oxohexahydro-1H-thieno[3,4-d]imidazol-4-yl)-3,6,9-trioxa-12-azaheptadecyl)-1H-1,2,3-triazol-5-yl)butanoate]", "values": [
      {"measurement": "pEC50", "setting": "[2]; Homo sapiens, HeLa, 4 h, read-out: EC50 in the eGFP-LC3 puncta formation assay", "result": 4.34},
      {"measurement": "Lamin A/C capture in pulldown eluent (western blot)", "setting": "[3]", "result": "highly enriched"},
      {"measurement": "glycosylated LAMP1 capture in pulldown eluent (western blot)", "setting": "[4]", "result": "pulled down and concentrated in the eluent"}
    ]},
    {"smiles": "CCCn1cc(CN2CCc3nc(N4CCN(C)CC4)[nH]c(=O)c3CC2)c2ccccc21", "note": "[Compound 1a, 2-(4-Methylpiperazin-1-yl)-7-((1-propyl-1H-indol-3-yl)methyl)-3,5,6,7,8,9-hexahydro-4H-pyrimido[4,5-d]azepin-4-one]", "values": [
      {"measurement": "LC3-II levels by western blot", "setting": "[5]", "result": "significant increase"},
      {"measurement": "phosphorylation of p70S6K (mTOR dependence of autophagy activation)", "setting": "[6]", "result": "mTOR-independent manner"},
      {"measurement": "cytotoxicity in i3Neurons (cell density at end of treatment)", "setting": "[7]", "result": "no overt cytotoxicity"}
    ]},
    {"smiles": "CCCn1cc(CN2CCc3nc(-c4ccccc4)[nH]c(=O)c3CC2)c2ccccc21", "note": "[Compound 1c, 2-Phenyl-7-((1-propyl-1H-indol-3-yl)methyl)-3,5,6,7,8,9-hexahydro-4H-pyrimido[4,5-d]azepin-4-one]", "values": [
      {"measurement": "cytotoxicity (percent viability by nuclear count)", "setting": "[8]", "result": "increase in cell death at concentrations that are close to the concentrations that induced autophagy"}
    ]},
    {"smiles": "OCC1CN(Cc2ccccc2)CC12CCN(Cc1ccccn1)CC2", "note": "(stereo not shown) [Compound 2a, (2-Benzyl-8-(pyridin-2-ylmethyl)-2,8-diazaspiro[4.5]decan-4-yl)methanol]", "values": [
      {"measurement": "LC3-II levels by western blot", "setting": "[5]", "result": "significant increase"},
      {"measurement": "phosphorylation of p70S6K (mTOR dependence of autophagy activation)", "setting": "[6]", "result": "mTOR-independent manner"},
      {"measurement": "cytotoxicity in i3Neurons (cell density at end of treatment)", "setting": "[7]", "result": "no overt cytotoxicity"}
    ]},
    {"smiles": "OCC1CN(Cc2ccccc2)CC12CCN(Cc1ccccc1)CC2", "note": "(stereo not shown) [Compound 2b, (2,8-Dibenzyl-2,8-diazaspiro[4.5]decan-4-yl)methanol]", "values": [
      {"measurement": "fold increase in potency compared to RH1096 (eGFP-LC3 puncta formation)", "setting": "[2]; relative to RH1096", "result": 3, "unit": "fold"},
      {"measurement": "cytotoxicity in i3Neurons (cell density at end of treatment)", "setting": "[7]", "result": "no overt cytotoxicity"}
    ]},
    {"smiles": "OCC1CN(Cc2ccccc2)CC12CCN(CC1CCCCC1)CC2", "note": "(stereo not shown) [Compound 2c, (2-Benzyl-8-(cyclohexylmethyl)-2,8-diazaspiro[4.5]decan-4-yl)methanol]", "values": [
      {"measurement": "fold increase in potency compared to RH1096 (eGFP-LC3 puncta formation)", "setting": "[2]; relative to RH1096", "result": 6, "unit": "fold"},
      {"measurement": "ratio of glycosylated/non-glycosylated LAMP1", "setting": "[9]", "result": "significant increase"},
      {"measurement": "cytotoxicity in i3Neurons (cell density at end of treatment)", "setting": "[7]", "result": "no overt cytotoxicity"},
      {"measurement": "intensity of LAMP1 vesicles", "setting": "[10]", "result": "increased"},
      {"measurement": "mean size of LAMP1 vesicles", "setting": "[10]", "result": "increased"},
      {"measurement": "autolysosome size relative to DMSO-treated condition", "setting": "[1]; 15 μM, 72 h", "result": "~3", "unit": "times"},
      {"measurement": "total RFP intensity per autolysosome vesicle", "setting": "[1]; 15 μM, 72 h, vs DMSO", "result": "increased"}
    ]},
    {"smiles": "OCC1CN(Cc2ccccc2)CC12CCN(Cc1ccncc1)CC2", "note": "(stereo not shown) [Compound 2d, (2-Benzyl-8-(pyridin-4-ylmethyl)-2,8-diazaspiro[4.5]decan-4-yl)methanol]", "values": [
      {"measurement": "fold decrease in potency compared to RH1096 (eGFP-LC3 puncta formation)", "setting": "[2]; relative to RH1096", "result": 2, "unit": "fold"}
    ]}
  ]
}
